The list is not random: actives were taken first. Their share in the collection is about 1.8%.
Hck Nef HTS: blocks Nef-activated human Hck kinase. P08631. Recombinant Hck-YEEI plus Nef, Z-Lyte FRET kinase assay. 0.68% of 220,000 active. inhibition, % at 20 µM. AID 463187;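 active = Hck-Nef kinase inhibition above about 50%, limit read from the data; inactive = inhibition below that limit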;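 also: 0% = DMSO with Hck plus Nef and 100% = Hck alone without Nef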
Target sequence (P08631 whole entry, looked up): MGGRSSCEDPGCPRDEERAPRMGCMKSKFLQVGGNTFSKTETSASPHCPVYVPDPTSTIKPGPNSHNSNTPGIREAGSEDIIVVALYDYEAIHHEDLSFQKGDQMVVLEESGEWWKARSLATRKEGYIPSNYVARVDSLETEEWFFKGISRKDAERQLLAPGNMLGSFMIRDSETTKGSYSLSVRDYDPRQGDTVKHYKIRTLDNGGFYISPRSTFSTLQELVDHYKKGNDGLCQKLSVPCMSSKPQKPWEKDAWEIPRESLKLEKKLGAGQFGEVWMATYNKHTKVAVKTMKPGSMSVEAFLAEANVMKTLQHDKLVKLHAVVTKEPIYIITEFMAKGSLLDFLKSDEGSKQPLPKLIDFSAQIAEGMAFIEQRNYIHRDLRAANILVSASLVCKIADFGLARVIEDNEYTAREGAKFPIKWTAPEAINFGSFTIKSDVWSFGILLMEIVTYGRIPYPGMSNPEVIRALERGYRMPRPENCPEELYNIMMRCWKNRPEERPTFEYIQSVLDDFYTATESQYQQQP
RanGTP-Impb inh: disruptors of Ran-importin-beta complex formation – biochemical, FRET, CFP-Ran, YFP-importin-beta, homogeneous, primary screen; cell-free CFP-Ran/YFP-importin-beta FRET ratio; inhibition, % (concentration not given with the values); 1.1% of 300,000 active;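 active = more than half of the replicate wells show a fall in the fluorescence ratio signal beyond about 16%, limit read from the data, passing the limit was not always enough; inconclusive = exactly half of the replicate wells pass the set limit; inactive = fewer than half of replicates pass the limit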;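 also: 0% = DMSO wells and 100% = Ran loaded with GDP instead of GTP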
Runt-CBFb FRET: Runt domain-CBFb interaction inhibition. 0.46% of 220,000 active. Q01196+Q13951. inhibition, % at 20 µM. Cerulean-Runt/Venus-CBFb FRET ratio 530/480, 1 h. AID 1496;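 active = inhibition over about 50% at 20 µM in the single-dose screen, limit read from the data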;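 also: 0% = DMSO wells and 100% = excess unlabeled CBFb competitor control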
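Reagent – Venus-CBFb binding partner, 100 nM · Assay system – Cerulean-tagged RUNX1 Runt domain (FRET donor) fusion protein · Input – 100 nM per protein · Incubation – two 1 h room-temperature incubations shielded from light · Measured by – FRET fluorescence · Medium – Tris buffer pH 7.5 with salts and BSA · Benchmarks – unlabeled CBFb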
Runt-SMMHC FRET: inhibitors of human RUNX1 Runt domain binding to CBFb-SMMHC | Cerulean-Runt/Venus-CBFb-SMMHC FRET ratio 530/480, 1 h | inhibition, % at 20 µM | 0.74% of 220,000 active | Q01196+Q13951;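 active = mean inhibition across duplicate retests at 20 µM reaching about 50%, limit read from the data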;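 also: 0% = DMSO wells and 100% = wells with excess untagged CBFb-SMMHC; inhibitors lower the FRET ratio by blocking Runt binding to CBFb-SMMHC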
YIC FRET counter: counter-screen for RanGTP-importin-beta inhibitors: YIC FRET probe. shares compounds with RanGTP-Impb inh. Purified YIC probe, intramolecular FRET ratio YFP/CFP. IC50, µM. 40% of 1,000 active;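 active = fitted half-maximal inhibitory concentration no more than tenfold above the top dose tested; inconclusive = flat fit with 30 to 70% activity, or poor fit; inactive = half-maximal concentration beyond tenfold above the top dose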
Starred values were filed as active, the others as inactive.

What do the screens show for `COC(=O)C1=CN(Cc2ccccc2)C=C(C(=O)OC)C1c1ccc(O)c(OC)c1`?
RanGTP-Impb inh: 28*; YIC FRET counter: >50

How did Cn1c(=O)cc(N2CCCCC2)[nH]c1=O do in these assays?
Hck Nef HTS: 3; RanGTP-Impb inh: 19*; Runt-CBFb FRET: -3; Runt-SMMHC FRET: -1; YIC FRET counter: >50

What do the screens show for `CCOC(=O)c1oc2ccccc2c1COC(=O)CNC(=O)c1cccc(C)c1`?
RanGTP-Impb inh: 0

What do the screens show for `CCCN(CCC)CC(O)Cn1cc(/C=C/C(=O)c2cccs2)c2ccccc21` (configuration not stated)?
Hck Nef HTS: -5; RanGTP-Impb inh: 2; Runt-CBFb FRET: -155; Runt-SMMHC FRET: -15

Results for COc1ccc(NC(=O)CN2C(=O)CC(C)S(=O)(=O)c3ccccc32)cc1 (configuration not stated) ?
RanGTP-Impb inh: 18*; YIC FRET counter: >50

What do the screens show for `Cc1cc(CNC(=O)COc2ccc(F)cc2)c2ccccc2n1`?
Hck Nef HTS: 3; RanGTP-Impb inh: 18*; Runt-CBFb FRET: 0; Runt-SMMHC FRET: -1; YIC FRET counter: >50

Results for COc1ccc(-c2c(N)nnc3c2[nH]c2ccccc23)cc1OC ?
Hck Nef HTS: 2; RanGTP-Impb inh: 27*; Runt-CBFb FRET: 0; Runt-SMMHC FRET: 4; YIC FRET counter: >50

What do the screens show for `CSc1ccccc1OCc1cc(C(=O)N2CCN3CCCC3C2)no1` (configuration not stated)?
RanGTP-Impb inh: -2

How did O=c1cc(N2CCOCC2)[nH]c(=O)n1-c1ccc(Cl)cc1 do in these assays?
Hck Nef HTS: 0; RanGTP-Impb inh: 11; Runt-CBFb FRET: 0; Runt-SMMHC FRET: 1

What do the screens show for `CC(=O)c1cccc(OCC(=O)N(C)CC(=O)Nc2ccc(F)cc2)c1`?
Hck Nef HTS: 3; RanGTP-Impb inh: 65*; Runt-CBFb FRET: -2; Runt-SMMHC FRET: 2; YIC FRET counter: >50

What do the screens show for `C=C(C)Cn1c(SCC(=O)O)nnc1-c1ccc(OC)cc1`?
Hck Nef HTS: 2; RanGTP-Impb inh: 22*; Runt-CBFb FRET: -1; Runt-SMMHC FRET: 1; YIC FRET counter: >50

How did O=C(NC(=O)c1cnccc1C(F)(F)F)Nc1ccccc1 do in these assays?
Hck Nef HTS: 13; RanGTP-Impb inh: 0; Runt-CBFb FRET: -2; Runt-SMMHC FRET: -3

How did Cc1ccc(OCC(=O)N2CCCCCC2)c(C)c1 do in these assays?
Hck Nef HTS: 1; RanGTP-Impb inh: 17*; Runt-CBFb FRET: -1; Runt-SMMHC FRET: 3; YIC FRET counter: >50

How did Cc1sc(NC(=O)c2ccccc2)c(C#N)c1-c1ccccc1 do in these assays?
Hck Nef HTS: -1; RanGTP-Impb inh: 39*; Runt-CBFb FRET: 2; Runt-SMMHC FRET: 2; YIC FRET counter: >50

How did Cc1ccc2[nH]c(=O)c3cc(C(=O)N(C)c4ccccc4C)sc3c2c1 do in these assays?
Hck Nef HTS: 21; RanGTP-Impb inh: 4; Runt-CBFb FRET: -2; Runt-SMMHC FRET: -4

What do the screens show for `Cc1c(S(=O)(=O)N2CCCC(C(=O)O)C2)cnn1C` (configuration not stated)?
Hck Nef HTS: 18; RanGTP-Impb inh: 22*; Runt-CBFb FRET: 0; Runt-SMMHC FRET: -1; YIC FRET counter: >50

What do the screens show for `CN1/C(=C\C(=O)COC(=O)c2ccco2)C(C)(C)c2ccccc21`?
Hck Nef HTS: -4; RanGTP-Impb inh: inconclusive; Runt-CBFb FRET: -1; Runt-SMMHC FRET: 1

How did N#CC(C#N)=Cc1ccc(OCC(=O)N2CCOCC2)cc1 do in these assays?
Hck Nef HTS: 20; RanGTP-Impb inh: -5; Runt-CBFb FRET: 2; Runt-SMMHC FRET: 1

How did Cc1c(O)c(CN2CCCCC2)cc2c3c(c(=O)oc12)CCC3 do in these assays?
Hck Nef HTS: 9; RanGTP-Impb inh: 37*; Runt-CBFb FRET: 90*; Runt-SMMHC FRET: 58*; YIC FRET counter: 14*

Results for CC1CCCCN1S(=O)(=O)c1ccc2[nH]c(=O)cc(C(=O)NCCCN3CCCCCC3)c2c1 (configuration not stated) ?
RanGTP-Impb inh: 5

How did Cc1ccc(N(CC(=O)NCc2ccc(Cl)cc2)S(C)(=O)=O)cc1 do in these assays?
RanGTP-Impb inh: -2

How did C/C(=C/CCC(C)C1CCC2(C)C3CCC4C(C)(C)C(=O)CCC4(C)C3=CCC12C)C(=O)O (configuration not stated) do in these assays?
Hck Nef HTS: 26; RanGTP-Impb inh: 0; Runt-CBFb FRET: 0; Runt-SMMHC FRET: 1

What do the screens show for `Cc1cccc(C)c1OCC(=O)OC/C(O)=C(\C#N)c1nc2ccccc2[nH]1`?
Hck Nef HTS: 5; RanGTP-Impb inh: 26*; Runt-CBFb FRET: 3; Runt-SMMHC FRET: 1; YIC FRET counter: >50

Results for Cc1ccc(C)c(N2CC(=O)N(c3cc(C)ccc3C)CC2=O)c1 ?
Hck Nef HTS: 0; RanGTP-Impb inh: 5; Runt-CBFb FRET: -1; Runt-SMMHC FRET: 3

How did CCOC(=O)C1CCN(CCC(=O)Nc2ccc(Br)c(C)c2)CC1 do in these assays?
RanGTP-Impb inh: 6

How did Cc1cc(OCc2nnc(SC(C)C(=O)O)n2-c2ccccc2)ccc1Cl (configuration not stated) do in these assays?
RanGTP-Impb inh: -2

Results for Nc1nc2nc(-c3ccc(OCc4ccccc4)cc3)cc(C(F)(F)F)n2n1 ?
Hck Nef HTS: 2; RanGTP-Impb inh: 34*; Runt-CBFb FRET: 80*; Runt-SMMHC FRET: 92*; YIC FRET counter: 5*

How did Cc1cccc(-c2ncc(S(=O)(=O)C(C)(C)C)c(N)n2)c1 do in these assays?
Hck Nef HTS: 2; RanGTP-Impb inh: -2; Runt-CBFb FRET: 1; Runt-SMMHC FRET: -1

Results for COc1ccc(S(=O)Cc2ccc(C(=O)NC3CC3)o2)cc1 (configuration not stated) ?
RanGTP-Impb inh: 39*; YIC FRET counter: >50

How did O=c1[nH]c2c(s1)C(c1ccco1)C1C3CCC(C3)C1S2 (configuration not stated) do in these assays?
Hck Nef HTS: -19; RanGTP-Impb inh: 24*; Runt-CBFb FRET: 8; Runt-SMMHC FRET: 4; YIC FRET counter: >50

What do the screens show for `Cc1cc(Cn2nc(-c3ccccc3)cc2C(=O)NCc2cccc(Br)c2)on1`?
RanGTP-Impb inh: -2

What do the screens show for `Cc1ccc(-n2c(=O)cc(N3CCCCCC3)[nH]c2=O)cc1`?
Hck Nef HTS: -2; RanGTP-Impb inh: 3; Runt-CBFb FRET: 0; Runt-SMMHC FRET: -3

What do the screens show for `CCCCN1C(=O)C(=O)N(CC(=O)c2ccc3c(c2)OCO3)C1=O`?
RanGTP-Impb inh: 4

Results for Cc1ccccc1CSCCNC(=O)Nc1ccccc1 ?
Hck Nef HTS: -5; RanGTP-Impb inh: 0; Runt-CBFb FRET: 0; Runt-SMMHC FRET: 3

Results for CC(=O)Cc1nsc(NC(=O)c2ccc(-c3cccc(C(F)(F)F)c3)o2)n1 ?
Hck Nef HTS: 0; RanGTP-Impb inh: 22*; Runt-CBFb FRET: 3; Runt-SMMHC FRET: 0; YIC FRET counter: >50

Results for Cc1cccc(-n2c(O)c(C=Nc3ccccc3-c3n[nH]c(=S)[nH]c3=O)c3ccccc3c2=O)n1 ?
Hck Nef HTS: -14; RanGTP-Impb inh: 5; Runt-CBFb FRET: 7; Runt-SMMHC FRET: 10

What do the screens show for `COc1ccc(OC)c(NC(=O)c2cc3c(=O)n4ccccc4nc3n2C)c1`?
Hck Nef HTS: 12; RanGTP-Impb inh: 4; Runt-SMMHC FRET: 69

Screening data deposited in PubChem by several laboratories.
